DENV2 CPE – inhibitors of DENV2 cytopathic effect; DENV2-infected cells, cytopathic effect rescue, plate reader; CPE inhibition, % at 9.99 µM; actives 1.7% (n = 350,000); AID 651640; in the data active = CPE inhibition above about 20%, passing the limit was not always enough; inconclusive = no clear call, values can overlap the other calls; tested in BHK-21 cells
SIRT5 block – inhibitors of human sirtuin-5 desuccinylase; Q9NXA8; actives 1.1% (n = 330,000); AID 652115; inhibition, % at 15 µM; Purified SirT5, succinyl-peptide AMC, trypsin-coupled fluorescence; in the data active = inhibition above about 15%; inconclusive = no clear call, values can overlap the other calls
E-sel inducer – E-selectin induction on HUVECs. HUVEC E-selectin immunofluorescence imaging; normalized: neutral wells 0, TNF-alpha wells 100. activation, % at 7.58 µM. actives 0.37% (n = 260,000);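 active = mean E-selectin-positive cell signal at least 10% of the positive control, reached in at least 60% of replicates, without over 20% cell loss; inconclusive = no rule given, readout overlaps actives, possibly toxicity-flagged; inactive = the rest, including those meeting only one limit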
Target sequence (P16581 whole entry, looked up): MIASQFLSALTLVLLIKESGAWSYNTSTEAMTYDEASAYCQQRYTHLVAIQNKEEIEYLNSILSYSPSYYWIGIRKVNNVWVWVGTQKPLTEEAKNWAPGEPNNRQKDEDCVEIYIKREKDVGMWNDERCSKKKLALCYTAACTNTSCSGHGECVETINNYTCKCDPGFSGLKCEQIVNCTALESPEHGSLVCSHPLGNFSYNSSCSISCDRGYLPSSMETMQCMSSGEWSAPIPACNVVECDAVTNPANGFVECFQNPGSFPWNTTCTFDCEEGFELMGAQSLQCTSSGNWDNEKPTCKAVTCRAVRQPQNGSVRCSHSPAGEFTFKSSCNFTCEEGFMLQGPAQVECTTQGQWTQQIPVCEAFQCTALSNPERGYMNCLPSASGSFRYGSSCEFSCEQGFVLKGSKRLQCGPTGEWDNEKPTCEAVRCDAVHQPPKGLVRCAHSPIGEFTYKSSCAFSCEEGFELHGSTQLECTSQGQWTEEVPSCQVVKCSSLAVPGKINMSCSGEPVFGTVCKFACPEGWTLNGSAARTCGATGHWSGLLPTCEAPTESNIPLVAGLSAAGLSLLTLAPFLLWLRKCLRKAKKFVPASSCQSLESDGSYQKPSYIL
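Material: HUVEC primary endothelial cells; Amount: 3,000 cells per well; Dosing: single concentration; Medium: EGM-2 growth medium on 0.1% gelatin-coated wells; Read-out basis: percent E-selectin-positive cells; Signal: immunofluorescence imaging; Control set: TNF-alpha, DMSO.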
Each line names hits and unclear results; the compound was inactive in the other large screens; ! = not confirmed by another sample. The list is not random: actives were taken first. Their share in the collection is about 2.8%.

C[C@@H]1CN([C@H](C)CO)C(=O)c2cc(C3=CCCC3)cnc2O[C@@H]1CN(C)Cc1ccccn1	none
CCCC(=O)Nc1cc(OC)c(NC(=S)Nc2ccc(CC)cc2)cc1OC	none (no result: E-sel inducer)
O=C(C[C@H]1CC[C@@H]2[C@H](COC[C@@H](O)CN2Cc2cccc(C(F)(F)F)c2)O1)NCCc1ccccc1	none
C[C@H](CO)N1C[C@H](C)[C@H](CN(C)C(=O)Nc2ccc3c(c2)OCO3)Oc2ccc(NC(=O)Cc3ccccc3)cc2CC1=O	none
CN1C[C@@H]2[C@H](c3ccccc31)[C@H](CO)N2C(=O)C1CCCCC1	none
C[C@@H]1CN([C@H](C)CO)C(=O)c2cc(NC(=O)Nc3ccc4c(c3)OCO4)ccc2O[C@@H]1CN(C)S(=O)(=O)c1cccs1	none
COCC(=O)N1C[C@H](C)[C@H](OC)CN(C)C(=O)c2cc(NC(=O)c3ccc(OC)cc3)ccc2OC[C@@H]1C	none
CN(C)c1ccc2c(c1)[C@@H]1C[C@@H](CC(=O)NCc3ccccc3F)O[C@@H](CO)[C@@H]1O2	none
C[C@H]1CCCCO[C@H](CN(C)S(=O)(=O)c2ccccc2)[C@@H](C)CN([C@@H](C)CO)C(=O)c2cc(NC(=O)CCCN(C)C)ccc2O1	DENV2 CPE 41
CC(C)C#Cc1ccc2c(c1)O[C@H](CN(C)C(=O)c1cccc(F)c1)[C@H](C)CN([C@@H](C)CO)S2(=O)=O	none
COc1cccc(-c2cnc3c(c2)C(=O)N([C@@H](C)CO)C[C@H](C)[C@@H](CN(C)C(=O)CN(C)C)O3)c1	none
COc1cccc(-c2c(-c3cc(OC)cc(OC)c3)n(C)c3ccc(Br)cc23)c1	none (no result: SIRT5 block)
CN1CCN(C(=O)C[C@H]2CC[C@@H]3[C@@H](COc4ccc(NC(=O)C5CCC5)cc4C(=O)N3C)O2)CC1	DENV2 CPE 24.1
C[C@@H]1CN([C@H](C)CO)C(=O)Cc2cc(NC(=O)Nc3ccc(C(F)(F)F)cc3)ccc2O[C@H]1CN(C)S(=O)(=O)c1ccccc1	none
C[C@@H]1CN([C@@H](C)CO)C(=O)Cc2cc(NS(=O)(=O)c3ccccc3)ccc2O[C@H]1CN(C)Cc1ccc(Oc2ccccc2)cc1	none
Cc1noc(C)c1NC(=O)N(C)C[C@H]1OCCCC[C@H](C)Oc2ccc(NS(=O)(=O)c3c(C)noc3C)cc2C(=O)N([C@H](C)CO)C[C@@H]1C	DENV2 CPE 34
COc1ccc(S(=O)(=O)Nc2ccc3c(c2)CC(=O)N([C@H](C)CO)C[C@@H](C)[C@@H](CN(C)Cc2ccc(Oc4ccccc4)cc2)O3)cc1	SIRT5 block 16
CN(C)c1ccc2c(c1)[C@H]1C[C@@H](CC(=O)N3CCCCC3)O[C@@H](CO)[C@H]1O2	none
Cc1ccn2c(NC3CCCCC3)c(-c3cccc(SC4CCCCC4)c3)nc2c1	DENV2 CPE inconclusive
COc1ccccc1N1CCN(C2CCCN(C(=O)c3cccc(-c4ccco4)c3)C2)CC1 (stereo not drawn)	DENV2 CPE 44
CO[C@H]1CN(C)C(=O)c2cc(NS(=O)(=O)Cc3ccccc3)ccc2OC[C@H](C)NC[C@H]1C	DENV2 CPE inconclusive
COc1ccc(S(=O)(=O)Nc2ccc3c(c2)C(=O)N([C@H](C)CO)C[C@H](C)[C@H](CN(C)Cc2ccc(Oc4ccccc4)cc2)O3)cc1	SIRT5 block 31
Cc1ccc(-c2csc(NCCn3c(C)nc4cc(C(F)(F)F)ccc43)n2)cc1	DENV2 CPE 45 (no result: SIRT5 block, E-sel inducer)
C/C=C/c1ccc2c(c1)O[C@@H](CN(C)C(=O)CN1CCOCC1)[C@H](C)CN([C@H](C)CO)S2(=O)=O	none
COc1ccc(NC(=O)N(C)C[C@@H]2OCCCC[C@@H](C)Oc3ccc(NC(=O)c4ccncc4)cc3C(=O)N([C@@H](C)CO)C[C@H]2C)cc1	DENV2 CPE 41 (no result: SIRT5 block)
Cc1ccc(S(=O)(=O)N(C)C[C@@H]2OCCCC[C@H](C)Oc3ccc(NC(=O)Nc4c(C)noc4C)cc3C(=O)N([C@@H](C)CO)C[C@H]2C)cc1	none (no result: E-sel inducer)
C[C@@H]1CN([C@H](C)CO)C(=O)CCCn2nncc2CO[C@@H]1CN(C)C(=O)Cc1ccccc1	DENV2 CPE 32.8!
O=C(CCS(=O)(=O)Cc1ccccc1)Nc1nncs1	SIRT5 block 18.8
COc1ccc2ccccc2c1/C=N/NC(=O)c1nnn(-c2nonc2N)c1CN(C)C	none
CCN1CCN(C(=O)/C=C/c2ccc3c(c2)OCO3)CC1	none (no result: E-sel inducer)
COc1ccc2c(c1)C(=O)N(c1ccccc1C)C(=O)C2(C)C	none
C[C@@H]1CN([C@H](C)CO)C(=O)c2cc(C#C[C@@H](C)O)cnc2O[C@@H]1CN(C)C(=O)c1ccccc1	none
CCc1ccccc1NC(=O)CNC(=O)CNC(=O)c1cccs1	SIRT5 block 53 (no result: E-sel inducer)
O=C(CN1CCOCC1)N[C@@H]1CC[C@H](CCNC(=O)Nc2cc(F)ccc2F)O[C@@H]1CO	SIRT5 block 16.1
CC(=O)Nc1ccc(NC(=O)CSc2nnc(C)c(=O)n2N)cc1	none (no result: E-sel inducer)
CCCNC(=O)N1C[C@H]2[C@@H](c3ccccc31)[C@H](CO)N2C(=O)c1ccncc1	none
O=[N+]([O-])c1ccc(C2=Nc3cc(Cl)ccc3OC2)cc1	none
COc1ccc(CN(C)C[C@@H]2Oc3ccc(NS(=O)(=O)c4ccccc4)cc3C(=O)N([C@@H](C)CO)C[C@@H]2C)cc1	none
COc1cc(/C=C2\C(=O)NN(c3ccccc3)C2=O)cc([N+](=O)[O-])c1O	none (no result: E-sel inducer)
O=C(COC(=O)Cc1c(F)cccc1Cl)Nc1ccc2[nH]c(=O)[nH]c2c1	SIRT5 block 15
CO[C@H]1CN(C)C(=O)c2cc(NS(=O)(=O)c3ccc(C)cc3)ccc2OC[C@H](C)N(C)C[C@@H]1C	none
COc1cc(C#Cc2c(C=O)n(C)c3ccccc23)cc(OC)c1	SIRT5 block 32
CN1C(=O)c2cc(NC(=O)C3CCCC3)ccc2OC[C@H]2O[C@@H](CC(=O)NCC3CC3)CC[C@H]21	none
Cc1ccc(S(=O)(=O)N(C)C[C@H]2OCCCC[C@H](C)Oc3ccc(NS(=O)(=O)c4cn(C)cn4)cc3C(=O)N([C@H](C)CO)C[C@H]2C)cc1	none (no result: E-sel inducer)
COc1ccc(Cl)cc1-c1cc(C(=O)N[C@H](C)c2ccccc2)[nH]n1	DENV2 CPE 73.7
O=C(C[C@H]1CC[C@@H](NC(=O)c2ccc(F)cc2)[C@@H](CO)O1)NCCc1ccncc1	none
CC(C)[C@@H]1COCc2cn(nn2)CCC[C@@H](C)C(=O)N1	none (no result: DENV2 CPE, SIRT5 block)
C[C@@H]1CCCCO[C@@H](CN(C)S(=O)(=O)c2ccccc2)[C@H](C)CN([C@@H](C)CO)C(=O)c2cc(NC(=O)CCCN(C)C)ccc2O1	DENV2 CPE 26
O=C(C[C@@H]1CC[C@@H](NC(=O)CC2CC2)[C@@H](CO)O1)NCc1ccc(Cl)cc1	none
Cc1ccc(Cn2c(C(C)Nc3nc(-c4ccc(Cl)c([N+](=O)[O-])c4)cs3)nc3cc(C(F)(F)F)ccc32)cc1 (stereo not drawn)	none (no result: SIRT5 block)
O=C(Cc1ccncc1)NCC[C@@H]1CC[C@H](NC(=O)Nc2cccc(F)c2)[C@@H](CO)O1	none
COc1ccc(COCC23N=C4SCC(=O)N4[C@H](c4ccccc4O2)[C@H]3CO)cc1	DENV2 CPE 25.7 (no result: E-sel inducer)
CCn1c(SCC(=O)Nc2ccc(OC)cc2)nc2nc3c(cc2c1=O)CCCC3	SIRT5 block 16
O=C(N[C@H]1CC[C@H](CCn2cc(-c3ccccn3)nn2)O[C@H]1CO)c1ccncc1	none
O=C1CCN(Cc2ccccc2)CCN1[C@H](COc1ccccc1)c1ccccc1	none (no result: SIRT5 block)

Compound activity (PubChem)
